From ChEMBL document CHEMBL4680071, “Structure guided generation of thieno[3,2-d]pyrimidin-4-amine Mycobacterium tuberculosis bd oxidase inhibitors” (RSC Med Chem, 2021)

experiment: Inhibition of cytochrome-bd oxidase in Mycobacterium bovis BCG assessed as replicating ATP by measuring ATP depletion incubated for 15 hrs in presence of Q203 by BacTiter-Glo luminescence assay; set-up: species or system Mycobacterium tuberculosis variant bovis BCG
Summary of the method: (§1)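 Cultures grown in Middlebrook 7H9 with 0.05% Tween 80, 0.5% glycerol, BSA fraction V, D-glucose and NaCl. Cells pelleted, resuspended in glycerol-free medium at about 10^7 CFU/mL, added to compound dilutions. Plates incubated 15 h at 37°C. BacTiter-Glo reagent added, luminescence read after 12 min to give ATP level. IC50 from curve fitting.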

First: FC(F)(F)Oc1ccc(CNc2ncnc3ccsc23)cc1
Second: FC(F)(F)Oc1ccc(CCNc2ncnc3ccsc23)cc1
The IC50 of the first is 3-fold higher: 38.1 mM for the first, 12.6 mM for the second. The second is the more potent here.

`FC(F)(F)Oc1ccc(Nc2ncnc3ccsc23)cc1` and `FC(F)(F)c1ccc(CCNc2ncnc3ccsc23)cc1` are within 1.5-fold of each other in IC50: 22.9 mM for the first, 33.1 mM for the second.

`FS(F)(F)(F)(F)c1ccc(CCNc2ncnc3ccsc23)cc1` and `Clc1ccc(CCNc2ncnc3ccsc23)cc1` are within 1.5-fold of each other in IC50: 27.1 mM for the first, 30.4 mM for the second.

Compared with `CC(C)(C)c1ccc(CCNc2ncnc3ccsc23)cc1`, `Cc1ccc(CCNc2ncnc3ccsc23)cc1` is 7-fold higher in IC50: 5.8 mM for the first, 40.4 mM for the second. The first is the more potent here.

Going from `FC(F)(F)c1ccccc1CCNc1ncnc2ccsc12` to `FC(F)(F)c1cccc(CCNc2ncnc3ccsc23)c1`, the IC50 rises from 12.4 mM to 25.6 mM (2.1-fold).

`CN(C)c1ccc(CCNc2ncnc3ccsc23)cc1` and `COc1ccc(CCNc2ncnc3ccsc23)cc1` are within 1.5-fold of each other in IC50: 38.9 mM for the first, 42.8 mM for the second.

Going from `COc1nc2ccc(Br)cc2cc1[C@@H](c1ccccc1)[C@@](O)(CCN(C)C)c1cccc2ccccc12` [BEDAQUILINE] to `FC(F)(F)c1ccc(Oc2ccc(Nc3ncnc4ccccc34)cc2)cc1`, the IC50 rises from 0.09 mM to 0.8 mM (8.9-fold).

First: c1ccc(CCNc2ncnc3ccsc23)cc1
Second: Clc1ccc(CCNc2ncnc3ccsc23)cc1Cl
The IC50 of the first is 1.7-fold higher: 43.3 mM for the first, 25.6 mM for the second. The second is the more potent here.

In the case of `COc1ccc(CCNc2ncnc3sccc23)cc1`, the IC50 is reported as over 0.05 mM.

experiment: Inhibition of cytochrome-bd oxidase in Mycobacterium bovis BCG assessed as replicating ATP by measuring ATP depletion incubated for 15 hrs in absence of Q203 by BacTiter-Glo luminescence assay; set-up: species or system Mycobacterium tuberculosis variant bovis BCG; summary of the method: as §1

`FC(F)(F)Oc1ccc(CNc2ncnc3ccsc23)cc1` and `FC(F)(F)Oc1ccc(CCNc2ncnc3ccsc23)cc1` cannot be ordered by IC50: over 50 mM for the first, over 50 mM for the second.

`FC(F)(F)Oc1ccc(Nc2ncnc3ccsc23)cc1` and `FC(F)(F)c1ccc(CCNc2ncnc3ccsc23)cc1` cannot be ordered by IC50: over 50 mM for the first, over 50 mM for the second.

`FS(F)(F)(F)(F)c1ccc(CCNc2ncnc3ccsc23)cc1` and `Clc1ccc(CCNc2ncnc3ccsc23)cc1` cannot be ordered by IC50: over 50 mM for the first, over 50 mM for the second.

`CC(C)(C)c1ccc(CCNc2ncnc3ccsc23)cc1` and `Cc1ccc(CCNc2ncnc3ccsc23)cc1` cannot be ordered by IC50: over 50 mM for the first, over 50 mM for the second.

`FC(F)(F)c1ccccc1CCNc1ncnc2ccsc12` and `FC(F)(F)c1cccc(CCNc2ncnc3ccsc23)c1` cannot be ordered by IC50: over 50 mM for the first, over 50 mM for the second.

`CN(C)c1ccc(CCNc2ncnc3ccsc23)cc1` and `COc1ccc(CCNc2ncnc3ccsc23)cc1` cannot be ordered by IC50: over 50 mM for the first, over 50 mM for the second.

First: COc1nc2ccc(Br)cc2cc1[C@@H](c1ccccc1)[C@@](O)(CCN(C)C)c1cccc2ccccc12 [BEDAQUILINE]
Second: FC(F)(F)c1ccc(Oc2ccc(Nc3ncnc4ccccc34)cc2)cc1
The IC50 of the first is lower: 0.17 mM for the first, over 50 mM for the second. The first is the more potent here.

`c1ccc(CCNc2ncnc3ccsc23)cc1` and `Clc1ccc(CCNc2ncnc3ccsc23)cc1Cl` cannot be ordered by IC50: over 50 mM for the first, over 50 mM for the second.
